Experimental data as given in ChEMBL document CHEMBL4017491, “Phthalazino[1,2-b]quinazolinones as p53 Activators: Cell Cycle Arrest, Apoptotic Response and Bak-Bcl-xl Complex Reorganization in Bladder Cancer Cells” (J Med Chem, 2017).
Calls of active or inactive are those of the source. The rule behind the calls is not given here.

What was measured:
[1] = test system: T-24; experiment: Induction of apoptosis in human T24 cells assessed as increase in […] level up to 10 uM after 24 hrs by Western blot analysis; assay type: functional, cell-based
In short: (§1)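 T24 cells (3 × 10^5 per well) grown to 85–95% confluence, then exposed 24 h to 0–10 μM. Whole-cell extracts run on SDS-PAGE and blotted to nitrocellulose. Probed with the indicated antibodies and AP-linked anti-rabbit IgG, with ECL detection. Blots stripped and reprobed for β-actin as loading control.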

[2] = test system: T-24; experiment: Induction of apoptosis in human T24 cells assessed as live cells at 5 uM by Annexin V-FITC/propidium iodide based flow cytometric analysis (reference value: 89.5%); assay type: functional
[3] = test system: T-24; experiment: Induction of apoptosis in human T24 cells assessed as early apoptotic cells at 10 uM by Annexin V-FITC/propidium iodide based flow cytometric analysis (reference value: 1.79%); assay type: functional
[4] = test system: PC-3; experiment: Antiproliferative activity against p53 null human PC3 cells by MTT assay; assay type: functional, cell-based
In short: (§2)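 Cell lines cultured in RPMI 1640 with 10% FBS. Viability read by MTT (5 mg/mL, 4 h at 37 °C), with formazan dissolved in DMSO and absorbance taken at 490 nm. Viability (%) = A490 treated / A490 control × 100. IC50 taken from dose-response curves, from three independent experiments each run in triplicate.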

[5] = test system: Mus musculus; experiment: Down regulation of Bak expression in BALB/C nude mouse xenografted with human T24 cells at 6 to 12 mg/kg, ip administered every 2 days for 16 days by immunoblot analysis
[6] = test system: T-24; experiment: Effect on cell cycle distribution in human T24 cells assessed as early apoptotic cells at 1 uM after 1 hr by Annexin V-FITC/propidium iodide staining based FACS analysis relative to control; assay type: functional
[7] = test system: T-24; experiment: Antiproliferative activity against human T24 cells harboring scRNA after 48 hrs by MTT assay; assay type: functional, cell-based
In short: (§3)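 T24 cells pre-exposed to p53-siRNA or scrambled RNA for 24 h, then treated with a concentration series for 48 h. Proliferation measured by MTT read at 490 nm, expressed as % of control absorbance.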

[8] = test system: MGC-803; experiment: Antiproliferative activity against human MGC803 cells by MTT assay; assay type: functional, cell-based; in short: as §2
[9] = test system: Escherichia coli; experiment: Induction of DNA damage in Escherichia coli pBR322 DNA assessed as effect on mobility rate at 1 to 10 uM after 1 hr by DNA relaxation assay
In short: (§4)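 Plasmid pBR322 incubated 1 h with 1–10 μM in 5 mM Tris-HCl, 50 mM NaCl, pH 7.2. Samples run on 1.5% agarose and stained with 0.5 μg/mL ethidium bromide. Lane controls: 1% DMSO (negative) and ethidium bromide (positive).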

[10] = test system: T-24; experiment: Downregulation of Bak protein expression in human T24 cells at 10 uM after 24 hrs by Western blot method; assay type: functional, cell-based
In short: (§5)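 T24 cells, 3 × 10^5 per well, grown to 85−95% confluence, then exposed to 0−10 μM for 24 h. Whole-cell extracts in sample buffer run on SDS-polyacrylamide gels and transferred to nitrocellulose. Blots probed with primary antibodies and AP-linked anti-rabbit IgG, detected by ECL. Blots stripped and reprobed for β-actin as loading control.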

[11] = test system: T-24; experiment: Effect on cell cycle distribution in human T24 cells assessed as late necrotic cells at 5 uM after 1 hr by Annexin V-FITC/propidium iodide staining based FACS analysis (reference value: 1.71%); assay type: functional
[12] = test system: T-24; experiment: Cell cycle arrest in human T24 cells assessed as effect on CDK4 expression up to 10 uM after 24 hrs by Western blot analysis; assay type: functional, cell-based; in short: as §5
[13] = test system: J82; experiment: Cell cycle arrest in human J82 cells assessed as accumulation at G2 phase at 5 uM after 48 hrs by propidium iodide staining based FACS analysis (reference value: 10.92 %); assay type: functional
In short: (§6)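 Cells treated with 1−10 μM for 48 h, trypsinized, and fixed in 70% ethanol. Stained with 50 μg/mL propidium iodide and phase distribution analyzed by flow cytometry. Mean ± SD from three independent measurements.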

[14] = test system: Escherichia coli; experiment: Induction of conformational change in Escherichia coli pBR322 DNA at 1 to 10 uM after 1 hr by DNA relaxation assay; in short: as §4
[15] = test system: T-24; experiment: Induction of apoptosis in human T24 cells assessed as necrotic cells at 5 uM by Annexin V-FITC/propidium iodide based flow cytometric analysis (reference value: 8.53%); assay type: functional
[16] = target: Cellular tumor antigen p53 (Homo sapiens) (UniProt P04637); experiment: Activation of p53 in human T24 cells assessed as increase in p21 protein expression after 24 hrs by Western blot analysis; assay type: cell-based
[17] = test system: T-24; experiment: Induction of apoptosis in human T24 cells assessed as increase in bax level up to 10 uM after 24 hrs by Western blot analysis; assay type: functional, cell-based; in short: as §1
[18] = test system: T-24; experiment: Effect on cell cycle distribution in human T24 cells assessed as live cells at 1 uM after 1 hr by Annexin V-FITC/propidium iodide staining based FACS analysis (reference value: 98.3%); assay type: functional
[19] = test system: J82; experiment: Cell cycle arrest in human J82 cells assessed as accumulation at G1 phase at 1 uM after 48 hrs by propidium iodide staining based FACS analysis (reference value: 42.29 %); assay type: functional; in short: as §6
[20] = test system: T-24; experiment: Effect on Bcl-Xl expression in human T24 cells up to 10 uM after 24 hrs by Western blot analysis; assay type: functional, cell-based; in short: as §5
[21] = test system: T-24; experiment: Induction of apoptosis in human T24 cells assessed as early apoptotic cells at 5 uM by Annexin V-FITC/propidium iodide based flow cytometric analysis (reference value: 1.79%); assay type: functional
[22] = test system: Mus musculus; experiment: Toxicity in BALB/C nude mouse xenografted with human HepG2 cells assessed as effect on food consumption at 6 to 12 mg/kg, ip administered every 2 days for 16 days; assay type: organism-based; conditions: in vivo
In short: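 Male BALB/C nude mice with HepG2 flank xenografts, n = 6/group. Given ip 6 or 12 mg/kg every 2 days in 5% DMSO/saline; vehicle and HCPT 6 mg/kg as controls. Clinical signs, food intake and body weight monitored; tumour size and weight measured three times weekly.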

[23] = test system: T-24; experiment: Antitumor activity against human T24 cells xenografted in BALB/C nude mouse assessed as tumor growth inhibition at 6 mg/kg, ip administered every 2 days for 16 days relative to control; assay type: functional; conditions: T-24, ip, read-out: TGI
[24] = test system: DU-145; experiment: Antiproliferative activity against human DU145 cells harboring p53 mutant by MTT assay; assay type: functional, cell-based; in short: as §2
[25] = test system: T-24; experiment: Induction of apoptosis in human T24 cells assessed as increase in bim level up to 10 uM after 24 hrs by Western blot analysis; assay type: functional, cell-based; in short: as §1
[26] = test system: J82; experiment: Cell cycle arrest in human J82 cells assessed as accumulation at S phase at 5 uM after 48 hrs by propidium iodide staining based FACS analysis (reference value: 46.79 %); assay type: functional; in short: as §6
[27] = test system: J82; experiment: Cell cycle arrest in human J82 cells assessed as accumulation at G2 phase at 1 uM after 48 hrs by propidium iodide staining based FACS analysis (reference value: 10.92 %); assay type: functional; in short: as §6
[28] = test system: T-24; experiment: Induction of apoptosis in human T24 cells assessed as late apoptotic cells at 5 uM by Annexin V-FITC/propidium iodide based flow cytometric analysis (reference value: 0.193%); assay type: functional
[29] = test system: T-24; experiment: Antiproliferative activity against human T24 cells harboring p53 siRNA up to 5 uM after 48 hrs by MTT assay; assay type: functional, cell-based; in short: as §3

Chain of Cellular tumor antigen p53 (Homo sapiens) (P04637 whole entry, looked up): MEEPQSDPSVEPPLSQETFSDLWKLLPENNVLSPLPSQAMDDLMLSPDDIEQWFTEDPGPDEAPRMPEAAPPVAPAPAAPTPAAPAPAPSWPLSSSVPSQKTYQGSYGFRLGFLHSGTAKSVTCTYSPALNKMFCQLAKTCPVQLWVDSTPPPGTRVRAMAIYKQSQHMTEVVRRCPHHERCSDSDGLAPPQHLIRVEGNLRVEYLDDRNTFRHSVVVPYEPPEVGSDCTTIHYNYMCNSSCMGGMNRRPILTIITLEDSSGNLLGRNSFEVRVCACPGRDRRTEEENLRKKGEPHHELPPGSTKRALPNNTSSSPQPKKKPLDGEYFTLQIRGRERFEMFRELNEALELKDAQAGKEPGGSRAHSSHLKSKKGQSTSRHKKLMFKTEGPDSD

CN(C)CCNc1nn2c(=O)c3cc(Br)ccc3nc2c2ccccc12
Activity [1]: Active
Activity [2]: 62.8%
Activity [3]: 29.4%
Activity [4]: inactive
Activity [5]: Active
Activity [6]: 0%
Activity [7]: Dose-dependent effect
IC50 [8]: 4.29 µM
Activity [9]: inactive
Activity [10]: Active
Activity [11]: 10.6%
Activity [12]: inactive
Activity [13]: 38.21%
Activity [14]: inactive
Activity [15]: 0.661%
Activity [16]: Dose-dependent effect
Activity [17]: Active
Activity [18]: 93.5%
Activity [19]: 48.49%
Activity [20]: inactive
Activity [21]: 26.4%
Activity [22]: Non-Toxic
inhibition in vivo at 6 mg/kg [23]: 44.8%
Activity [24]: inactive
Activity [25]: Active
Activity [26]: 44.01%
Activity [27]: 12%
Activity [28]: 10.2%
Activity [29]: inactive
